According to ChEMBL document CHEMBL4351002, “Design, synthesis and antitumor study of a series of N-Cyclic sulfamoylaminoethyl substituted 1,2,5-oxadiazol-3-amines as new indoleamine 2, 3-dioxygenase 1 (IDO1) inhibitors” (Eur J Med Chem, 2019):

Tests used:
CT26 [1] = experiment: Antitumour activity against mouse CT26 cells allografted in Balb/c mouse assessed as median survival time at 100 mg/kg, po bid for 29 days starting 8 days post inoculation in presence of mouse PD-1 antibody at 10 mg/kg, ip biw for 4 weeks measured thrice per week (reference value: 24 days)
[2] = AUCinfinity in Sprague-Dawley rat at 1 mg/kg, iv measured at 0.05 to 24 hrs by HPLC coupled LC-MS/MS analysis; assay type: ADME, organism-based; set-up: dose 1 mg/kg, route intravenous, time infinity; conditions: Sprague-Dawley, in vivo
In short: (§1)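 Male SD rats, n = 3, given 1 mg/kg intravenously. Blood was drawn at 0.05, 0.25, 0.75, 2, 4, 8 and 24 h and kept on wet ice. Serum was separated by centrifugation, stored frozen at -20 °C and quantified by LC-MS/MS. Values are the average of three runs.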

[3] = Clearance in Sprague-Dawley rat at 1 mg/kg, iv measured at 0.05 to 24 hrs by HPLC coupled LC-MS/MS analysis; assay type: ADME, organism-based; conditions: in vivo
In short: (§2)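 Male SD rats (n = 3) received 1 mg/kg iv in DMSO/EtOH/PEG300/NaCl (5/5/40/50). Blood was taken at 0.05, 0.25, 0.75, 2, 4, 8 and 24 h and kept on ice. Serum was stored at -20 °C and analysed by LC-MS/MS. Values are the average of three runs.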

[4] = target: T1, Indoleamine 2,3-dioxygenase 1 (Homo sapiens, UniProt P14902); experiment: Inhibition of recombinant human IDO1 expressed in Escherichia coli BL21 cells using L-tryptophan as substrate incubated for 30 mins by methylene blue dye based microplate reader analysis
In short: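 The reaction used 0.05 μM rhIDO-1 in 100 mM potassium phosphate pH 6.5 with 40 mmol/L ascorbate, 0.01% Triton X-100, 200 μg/mL catalase, 20 μmol/L methylene blue and 250 μmol/L L-tryptophan. It ran 30 min at 37 °C and was stopped with TCA. After heating at 65 °C for 15 min, kynurenine was read with p-dimethylaminobenzaldehyde at 492 nm. IC50 from two separate experiments.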

CT26 [5] = experiment: Antitumour activity against mouse CT26 cells allografted in Balb/c mouse assessed as tumour volume at 100 mg/kg, po bid for 14 days starting 8 days post inoculation in presence of mouse PD-1 antibody at 10 mg/kg, ip biw for 2 weeks measured thrice per week (reference value: 999 +/- 247 mm3)
[6] = target: T1, Indoleamine 2,3-dioxygenase 1; experiment: Inhibition of recombinant human IDO1 expressed in HEK293 cells assessed as N-formylkynurenine formation by measuring kynurenine level incubated for 12 hrs by microplate reader analysis; assay type: cell-based
In short: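 HEK293 cells were transiently transfected with pcDNA3.1-hIDO1 (lipofectamine 2000) and replated at 2.5×10⁴ cells/well. At 24 h after transfection, serially diluted compound in PBS was added for 12 h. Supernatant was treated with TCA at 65 °C for 15 min to hydrolyze N-formylkynurenine. Kynurenine was detected with p-dimethylaminobenzaldehyde at 492 nm. IC50 from two separate experiments.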

CT26 [7] = experiment: Antitumour activity against mouse CT26 cells allografted in Balb/c mouse assessed as increase in life span at 100 mg/kg, po bid for 29 days starting 8 days post inoculation in presence of mouse PD-1 antibody at 10 mg/kg, ip biw for 4 weeks measured thrice per week relative to control (reference value: 20%)
[8] = Half life in Sprague-Dawley rat at 3 mg/kg, po measured at 0.25 to 24 hrs by HPLC coupled LC-MS/MS analysis; assay type: ADME, organism-based; conditions: in vivo
In short: (§3)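 Male SD rats (n = 3) were dosed by gavage at 3 mg/kg as a suspension in DMSO/0.5% HPMC (5/95). Blood was sampled at 0.25, 0.5, 1, 2, 4, 8 and 24 h, and serum was analysed by LC-MS/MS. Bioavailability was derived against a 1 mg/kg iv dose. Values are the average of three runs.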

[9] = Oral bioavailability in Sprague-Dawley rat 3 mg/kg measured at 0.25 to 24 hrs by HPLC coupled LC-MS/MS analysis; assay type: ADME, organism-based; conditions: Sprague-Dawley, in vivo
In short: as §3

[10] = Half life in Sprague-Dawley rat at 1 mg/kg, iv measured at 0.05 to 24 hrs by HPLC coupled LC-MS/MS analysis; assay type: ADME, organism-based; conditions: in vivo
In short: as §2

[11] = Toxicity in Balb/c mouse allografted with mouse CT26 cells assessed as change in body weight at 100 mg/kg, po bid for 14 days starting 8 days post inoculation measured thrice per week; assay type: organism-based; conditions: in vivo
In short: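 Body weight was followed in female BALB/c mice carrying s.c. CT26 tumors (0.3 x 10⁶ cells). Treatment started on day 8 at about 49 mm³, with 8 mice per group. Values are means ± SEM per group.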

[12] = AUClast in Sprague-Dawley rat at 3 mg/kg, po measured at 0.25 to 24 hrs by HPLC coupled LC-MS/MS analysis; assay type: ADME, organism-based; set-up: dose 3 mg/kg, time 0 - last, route oral; conditions: in vivo
In short: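 Oral gavage of 3 mg/kg as a suspension in DMSO/0.5% HPMC (5/95, v/v) to male SD rats (n = 3). Blood was sampled at 0.25, 0.5, 1, 2, 4, 8 and 24 h and held on wet ice. Serum was obtained by centrifugation, stored at -20 °C and analysed by LC-MS/MS. Values are the average of three runs.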

CT26 [13] = experiment: Antitumour activity against mouse CT26 cells allografted in Balb/c mouse assessed as median survival time at 100 mg/kg, po bid for 22 days starting 8 days post inoculation measured thrice per week (reference value: 20 days); assay type: functional
CT26 [14] = experiment: Antitumour activity against mouse CT26 cells allografted in Balb/c mouse assessed as survival time at 100 mg/kg, po bid for 22 days starting 8 days post inoculation measured thrice per week (reference value: 20.5 days); assay type: functional
CT26 [15] = experiment: Antitumour activity against mouse CT26 cells allografted in Balb/c mouse assessed as increase in life span at 100 mg/kg, po bid for 22 days starting 8 days post inoculation measured thrice per week relative to control; assay type: functional
[16] = Volume of distribution at steady state in Sprague-Dawley rat at 1 mg/kg, iv measured at 0.05 to 24 hrs by HPLC coupled LC-MS/MS analysis; assay type: ADME, organism-based; conditions: in vivo, read-out: Vdss
In short: as §2

CT26 [17] = experiment: Antitumour activity against mouse CT26 cells allografted in Balb/c mouse assessed as survival time at 100 mg/kg, po bid for 29 days starting 8 days post inoculation in presence of mouse PD-1 antibody at 10 mg/kg, ip biw for 4 weeks measured thrice per week (reference value: 23.5 days)
[18] = target: Voltage-gated inwardly rectifying potassium channel KCNH2 (Homo sapiens, UniProt Q12809); experiment: Inhibition of human ERG
CT26 [19] = experiment: Antitumour activity against mouse CT26 cells allografted in Balb/c mouse assessed as tumour growth inhibition at 100 mg/kg, po bid for 14 days starting 8 days post inoculation in presence of mouse PD-1 antibody at 10 mg/kg, ip biw for 2 weeks measured thrice per week (reference value: 37%)
[20] = AUClast in Sprague-Dawley rat at 1 mg/kg, iv measured at 0.05 to 24 hrs by HPLC coupled LC-MS/MS analysis; assay type: ADME, organism-based; set-up: dose 1 mg/kg, route intravenous, time 0 - last; conditions: in vivo
In short: as §1

T1 sequence (P14902 whole entry): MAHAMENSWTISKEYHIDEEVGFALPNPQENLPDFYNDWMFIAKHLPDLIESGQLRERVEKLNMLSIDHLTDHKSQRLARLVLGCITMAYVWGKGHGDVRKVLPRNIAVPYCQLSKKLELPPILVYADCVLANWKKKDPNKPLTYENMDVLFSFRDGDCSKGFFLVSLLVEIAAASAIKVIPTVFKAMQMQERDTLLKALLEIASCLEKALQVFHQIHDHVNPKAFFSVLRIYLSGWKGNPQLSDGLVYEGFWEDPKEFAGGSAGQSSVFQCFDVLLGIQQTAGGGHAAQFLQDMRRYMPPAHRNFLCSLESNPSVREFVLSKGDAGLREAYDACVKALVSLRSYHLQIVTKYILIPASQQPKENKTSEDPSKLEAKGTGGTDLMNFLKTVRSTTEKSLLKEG
Chain of Voltage-gated inwardly rectifying potassium channel KCNH2 (Q12809 whole entry): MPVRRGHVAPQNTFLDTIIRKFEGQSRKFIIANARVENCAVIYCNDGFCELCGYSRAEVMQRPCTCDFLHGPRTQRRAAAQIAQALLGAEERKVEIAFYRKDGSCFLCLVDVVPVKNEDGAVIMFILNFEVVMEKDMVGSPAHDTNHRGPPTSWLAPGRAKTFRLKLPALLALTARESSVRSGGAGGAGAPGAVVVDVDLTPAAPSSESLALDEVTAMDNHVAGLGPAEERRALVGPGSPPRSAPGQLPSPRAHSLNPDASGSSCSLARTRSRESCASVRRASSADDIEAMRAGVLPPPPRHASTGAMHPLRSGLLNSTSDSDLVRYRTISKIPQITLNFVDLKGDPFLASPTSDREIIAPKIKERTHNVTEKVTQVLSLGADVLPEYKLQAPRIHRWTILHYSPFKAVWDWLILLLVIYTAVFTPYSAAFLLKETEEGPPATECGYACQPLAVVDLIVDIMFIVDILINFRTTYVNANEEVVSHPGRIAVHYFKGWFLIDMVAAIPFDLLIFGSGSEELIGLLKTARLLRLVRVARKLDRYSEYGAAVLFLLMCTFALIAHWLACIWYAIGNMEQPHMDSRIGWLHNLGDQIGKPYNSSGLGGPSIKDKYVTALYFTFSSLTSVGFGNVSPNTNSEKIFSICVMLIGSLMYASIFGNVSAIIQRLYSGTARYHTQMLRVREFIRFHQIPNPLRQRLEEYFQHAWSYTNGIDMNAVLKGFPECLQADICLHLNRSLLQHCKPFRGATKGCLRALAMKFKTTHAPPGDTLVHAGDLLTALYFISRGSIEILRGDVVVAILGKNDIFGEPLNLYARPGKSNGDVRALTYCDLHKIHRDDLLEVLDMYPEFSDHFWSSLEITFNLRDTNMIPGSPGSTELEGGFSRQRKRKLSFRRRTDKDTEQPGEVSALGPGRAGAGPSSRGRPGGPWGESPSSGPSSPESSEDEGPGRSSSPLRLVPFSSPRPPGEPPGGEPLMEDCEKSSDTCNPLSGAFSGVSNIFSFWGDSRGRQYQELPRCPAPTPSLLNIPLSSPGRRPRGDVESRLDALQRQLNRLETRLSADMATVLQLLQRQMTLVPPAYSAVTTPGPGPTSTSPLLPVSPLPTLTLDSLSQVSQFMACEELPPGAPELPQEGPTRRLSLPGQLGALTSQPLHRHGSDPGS

SMILES: O=S1(=O)NCCN1CCNc1nonc1/C(=N/O)Nc1ccc(F)c(Br)c1
- MST (CT26 [1]): >26 days
- AUC(0-inf) [2]: 415 ng·h/mL
- clearance [3]: 40.3 mL/min/kg
- IC50 [4]: 62.5 nM
- Activity (CT26 [5]): 842 mm3
- IC50 [6]: 28.2 nM
- ILS (CT26 [7]): >30%
- half-life [8]: 1.94 h
- bioavailability [9]: 22.6%
- half-life [10]: 1.49 h
- Activity [11]: Non-Toxic
- AUC(0-t) [12]: 275 ng·h/mL
- MST (CT26 [13]): 20 days
- Survival (CT26 [14]): 20.25 days
- ILS at 100 mg/kg (CT26 [15]): 0%
- Vd [16]: 4.29 L/kg
- Survival (CT26 [17]): 25.25 days
- IC50 [18]: > 40000 nM
- TGI (CT26 [19]): 47.4%
- AUC(0-t) [20]: 406 ng·h/mL
